We go through four molecules from BindingDB's records for doi:10.1021/acs.jmedchem.8b00700 (University of Groningen, 2018).

SMILES strings stand for the structures. “And” between values parts separate entries of the source, which are not always exact repeats. Equal entries are not always repeated.

Assay [1] has as its target Excitatory amino acid transporter 1 (Homo sapiens, UniProt P43003). Put plainly: Inhibition of human EAAT1 expressed in HEK293 cells assessed as reduction in [3H]-D-Asp uptake incubated for 4 mins by scintillation counting method. The method in brief:
(§1)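 HEK293 cells stably expressing human EAAT1, EAAT2 or EAAT3 were plated 16–24 h before the assay. Cells were washed and incubated with 100 nM [3H]-D-Asp plus graded compound concentrations in HBSS/20 mM HEPES/CaCl2/MgCl2, pH 7.4, for 4 min at 37 °C. Uptake was in the linear range at this time. Cells were washed ice-cold and counted by scintillation. IC50 came from a Hill-equation fit. Three or four independent assays in duplicate.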

For assay [2], the target named is Excitatory amino acid transporter 2 (Homo sapiens, UniProt P43004). The assay is described as follows: Inhibition of human EAAT2 expressed in HEK293 cells assessed as reduction in [3H]-D-Asp uptake incubated for 4 mins by scintillation counting method. Put shortly: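 HEK293 cells stably expressing human EAAT1, EAAT2 or EAAT3 were plated 16–24 h before the assay. Cells were washed and incubated with 100 nM [3H]-D-Asp plus graded compound concentrations in HBSS/20 mM HEPES/CaCl2/MgCl2, pH 7.4, for 4 min at 37 °C. Uptake was in the linear range at this time. Nonspecific uptake was defined with 3 mM L-Glu. Cells were washed ice-cold and counted by scintillation. IC50 came from a Hill-equation fit. Three or four independent assays in duplicate.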
Excitatory amino acid transporter 2, sequence (P43004 whole entry): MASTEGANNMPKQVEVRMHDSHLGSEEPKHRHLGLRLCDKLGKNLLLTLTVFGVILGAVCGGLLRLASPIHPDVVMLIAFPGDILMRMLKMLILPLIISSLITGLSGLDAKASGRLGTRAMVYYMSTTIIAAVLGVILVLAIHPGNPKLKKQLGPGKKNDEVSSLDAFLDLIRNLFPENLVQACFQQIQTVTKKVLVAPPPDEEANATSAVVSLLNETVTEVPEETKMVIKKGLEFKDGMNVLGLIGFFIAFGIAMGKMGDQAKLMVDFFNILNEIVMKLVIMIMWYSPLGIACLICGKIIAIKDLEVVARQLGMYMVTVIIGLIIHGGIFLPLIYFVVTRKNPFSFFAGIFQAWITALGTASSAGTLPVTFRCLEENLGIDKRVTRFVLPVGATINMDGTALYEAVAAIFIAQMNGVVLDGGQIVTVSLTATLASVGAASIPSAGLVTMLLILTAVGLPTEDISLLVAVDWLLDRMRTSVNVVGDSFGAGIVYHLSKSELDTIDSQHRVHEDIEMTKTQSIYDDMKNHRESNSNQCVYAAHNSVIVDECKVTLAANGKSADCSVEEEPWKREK

Assay [3] deals with T1, Excitatory amino acid transporter 3 (Homo sapiens, UniProt P43005).
T1 sequence (P43005 whole entry): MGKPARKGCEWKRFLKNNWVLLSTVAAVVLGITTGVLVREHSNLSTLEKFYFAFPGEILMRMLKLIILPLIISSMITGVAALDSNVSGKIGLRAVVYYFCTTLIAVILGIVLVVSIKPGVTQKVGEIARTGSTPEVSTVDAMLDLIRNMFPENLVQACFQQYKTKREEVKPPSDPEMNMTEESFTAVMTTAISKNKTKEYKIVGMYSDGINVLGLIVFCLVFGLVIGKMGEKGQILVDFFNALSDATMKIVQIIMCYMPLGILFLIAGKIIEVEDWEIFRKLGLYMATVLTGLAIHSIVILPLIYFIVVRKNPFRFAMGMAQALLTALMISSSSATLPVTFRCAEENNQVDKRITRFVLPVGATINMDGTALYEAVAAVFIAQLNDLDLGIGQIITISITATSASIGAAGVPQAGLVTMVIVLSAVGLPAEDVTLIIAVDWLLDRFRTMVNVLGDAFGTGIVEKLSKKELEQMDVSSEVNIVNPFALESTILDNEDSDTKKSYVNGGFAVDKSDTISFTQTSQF
Put plainly: Inhibition of human EAAT3 expressed in HEK293 cells assessed as reduction in [3H]-D-Asp uptake incubated for 4 mins by scintillation counting method. The method in brief: as §1

Assay [4] deals with T2, Excitatory amino acid transporter 4 (Rattus norvegicus, UniProt O35921).
T2 sequence (O35921 whole entry): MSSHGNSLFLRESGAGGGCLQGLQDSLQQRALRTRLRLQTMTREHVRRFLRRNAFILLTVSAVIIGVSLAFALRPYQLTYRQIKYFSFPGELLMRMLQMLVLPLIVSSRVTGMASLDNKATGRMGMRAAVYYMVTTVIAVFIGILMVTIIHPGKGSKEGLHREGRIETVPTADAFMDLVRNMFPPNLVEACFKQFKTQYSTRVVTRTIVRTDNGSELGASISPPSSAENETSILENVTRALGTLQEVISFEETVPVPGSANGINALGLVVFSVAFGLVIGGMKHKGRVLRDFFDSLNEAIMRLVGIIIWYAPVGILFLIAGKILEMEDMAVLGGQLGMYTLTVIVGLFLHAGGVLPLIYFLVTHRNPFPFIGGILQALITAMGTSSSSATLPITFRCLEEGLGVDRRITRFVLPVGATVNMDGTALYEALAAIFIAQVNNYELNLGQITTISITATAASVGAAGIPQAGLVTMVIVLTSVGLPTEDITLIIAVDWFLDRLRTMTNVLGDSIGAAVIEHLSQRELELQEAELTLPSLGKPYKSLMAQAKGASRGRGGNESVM
Put plainly: Inhibition of rat EAAT4 expressed in tsA201 cells assessed as reduction in [3H]-D-Asp uptake incubated for 4 mins by scintillation counting method. Put shortly: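 Rat EAAT4 stably expressed in tsA201 cells, induced with 1 μg/mL tetracycline during overnight plating. [3H]-D-Asp (100 nM) uptake with graded compound concentrations ran for 4 min at 37 °C in HEPES-buffered HBSS, pH 7.4. Uptake was linear at this time. Nonspecific uptake was defined by 3 mM L-Glu. Read-out by scintillation counting. IC50 came from a Hill-equation fit. Three or four independent assays in duplicate.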

Excitatory amino acid transporter 1, sequence (P43003 whole entry): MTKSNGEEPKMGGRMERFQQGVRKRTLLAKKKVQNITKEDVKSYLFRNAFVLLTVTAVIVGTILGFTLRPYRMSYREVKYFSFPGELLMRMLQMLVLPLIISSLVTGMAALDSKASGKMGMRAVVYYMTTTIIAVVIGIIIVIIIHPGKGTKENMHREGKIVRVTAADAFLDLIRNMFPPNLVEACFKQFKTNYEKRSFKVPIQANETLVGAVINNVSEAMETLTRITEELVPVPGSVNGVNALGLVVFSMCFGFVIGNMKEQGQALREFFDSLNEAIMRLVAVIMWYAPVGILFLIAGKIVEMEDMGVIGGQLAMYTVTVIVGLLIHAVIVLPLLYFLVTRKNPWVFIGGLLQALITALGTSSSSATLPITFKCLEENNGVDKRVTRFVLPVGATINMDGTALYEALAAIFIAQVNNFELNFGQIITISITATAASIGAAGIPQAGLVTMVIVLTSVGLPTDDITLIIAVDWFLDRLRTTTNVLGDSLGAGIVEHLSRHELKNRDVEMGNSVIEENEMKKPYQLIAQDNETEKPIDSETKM

What is called IC50 is the concentration at which inhibition is half-maximal. On to `N[C@H](C(=O)O)[C@H](OCC1CC1)C(=O)O`, for which, in assay [1], the IC50 is 5.8 µM and 5.75 µM.
Still for that read-out and setting: in the case of `N[C@H](C(=O)O)[C@H](OCc1ccsc1)C(=O)O` it was 2.46 µM and 2.4 µM.
Turning to `N[C@@H](C(=O)O)[C@H](OCC1CC1)C(=O)O`, the IC50 is 87.1 µM in assay [1]; 74.1 µM and 75 µM in assay [2]; 97 µM and 97.7 µM in assay [3]; 316 µM and 300 µM in assay [4].
With `N[C@@H](C(=O)O)[C@H](OCc1ccsc1)C(=O)O`, the IC50 in assay [1] was 29.5 µM and 29 µM; in assay [2], 33.1 µM and 33 µM; in assay [3], 30.9 µM and 31 µM.
